Measurements as given in publication PMC4633329 (Chemistry and physics of lipids, 2015).
Converted amounts (≈) assume the structure as drawn. “And” between values parts separate entries of the source, which are not always exact repeats. Identical values can stand only once. Like-named read-outs stand apart in the source and are kept apart here.

Tests used:
MbCO = conditions: read-out: MbCO-PA Kd; ref [47]; [48]; cited from earlier work
MbCN [1] = conditions: read-out: MbCN-PA Kd; ref [47]; [48]; cited from earlier work
deoxy Mb = conditions: ref [47]; [48]; cited from earlier work
MbCN [2] = target: MbCN (Equus caballus, UniProt P68082); test: 1H NMR titration of MbCN with OA; type: binding, horse
Procedure, shortened: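 Horse metMb converted to MbCN with 5-fold excess KCN in 30mM Tris, 1mM EDTA, pH 7.4. OA stock (10 or 100mM, pH 8.5, 65°C) added to 0.2-0.8 mM MbCN at 35°C (OA:Mb up to 60:1). 1H NMR at 600 MHz, 35°C, Watergate, 10% D2O, TSP reference. Heme methyl intensity loss fitted to a specific plus non-specific 2-site model by Marquardt-Levenberg regression.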

Mb [3] = target: Mb (Equus caballus, UniProt P68082); test: Optical spectra; design: species or system horse
[4] = OA solubility from NMR visible EFG; type: physicochemical
[5] = pK of OA by NMR pH titration; type: physicochemical; conditions: 0.8 mM OA, 35 °C, 1H NMR, referenced to peak position at pH 12.14
FABP = conditions: read-out: Dissociation Constant KFABP; flux model input; ref [15]; [45]; cited from earlier work
[6] = in the cell, cited from earlier work
[7] = cited from earlier work
Mb [8] = conditions: 25:1 ratio of SDS to Mb; ref [50]; cited from earlier work

Sequence of Mb (Equus caballus, UniProt P68082) (P68082 whole entry): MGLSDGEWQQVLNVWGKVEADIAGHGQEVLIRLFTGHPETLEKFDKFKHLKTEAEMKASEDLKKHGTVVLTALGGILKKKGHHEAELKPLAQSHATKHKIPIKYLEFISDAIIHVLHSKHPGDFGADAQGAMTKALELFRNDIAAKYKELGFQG
Sequence of MbCN (Equus caballus, UniProt P68082) (P68082 whole entry): as above

In the case of `CCCCCCCCCCCCCCCC(=O)O` [PA, palmitate], the Kd (MbCO) is listed as 39 to 48 µM, the Kd (MbCN [1]) is listed as 43 µM and the “PA interaction with deoxy Mb” value (deoxy Mb) is listed as “does not interact specifically or non-specifically”.

In the case of `CCCCCCCC/C=C\CCCCCCCC(=O)O` [OA, oleic acid], the Kd (MbCN [2]; Dissociation Constant KMb2 (non-specific binding), 2-site model, high OA:Mb) is reported as 37000 µM, the Kd (MbCN [2]; apparent Kd (Kd1, KMb1), specific OA binding to MbCN, heme 8-CH3 signal loss, OA:Mb < 2:1, pH 7.4, 35 °C) is reported as 45 µM and the “hemichrome formation in optical spectra” value (Mb [3]; OA:Mb of 5:1 to 50:1) is reported as “do not detect any signs of hemichrome formation”. For the same molecule, the “reduction in Soret band intensity” value (Mb [3]; OA:Mb of 50:1) was 5%, the Soret band position (Mb [3]; OA:Mb of 50:1, shifts from 422) was 420 nm and the “perturbation of Mb Soret band at 422 nm” value (Mb [3]; OA:Mb ratio up to 5:1) was “no significant perturbation”. The “reduction in Soret band intensity” value (Mb [3]; OA:Mb ratios 20:1 to 50:1) was under 5%, the Soret band position (Mb [3]; OA:Mb ratios 20:1 to 50:1, 422 nm without OA) was 420 nm and the “metMb signal in optical spectra” value (Mb [3]; OA:Mb up to 50:1) was “no detectable metMb signal”. The Solubility ([4]; 0.8mM MbCN in Tris, pH 7.4 35°C, 0.0904g/100g total OA added) was 7.03×10^−2 g/100g, the Solubility ([4]; 10.8mM MbCN in phosphate, pH 7.4 35°C, 0.0904g/100g total OA added) was 6.59×10^−2 g/100g and the Solubility ([4]; 30 mM Tris buffer, 35 °C, pH 7.4, aqueous buffer, kinetic from dmso stock) was 1430 µM (≈ 404 µg/mL). The Solubility ([4]; 30 mM Tris buffer, 35 °C, pH 12, aqueous buffer, kinetic from dmso stock) was 2990 µM (≈ 845 µg/mL), the Solubility ([4]; 30 mM Tris buffer, pH 7.4 35°C, 0.0904g/100g total OA added) was 4.04×10^−2 g/100g and the Solubility ([4]; 30 mM Tris buffer, pH 12 35°C, 0.0904g/100g total OA added) was 8.45×10^−2 g/100g. For the same molecule, the Solubility ([4]; 100 mM phosphate buffer, 35 °C, pH 7.4, aqueous buffer, kinetic from dmso stock) was 1260 µM (≈ 356 µg/mL), the Solubility ([4]; 100 mM phosphate buffer, pH 7.4 35°C, 0.0904g/100g total OA added) was 3.56×10^−2 g/100g and the “pK from peak B” value [5] was 8.22. For the same molecule, the “pK from peak D” value [5] was 8.07, the Kd (FABP) was 0.014 µM and the “Diffusion Constant, Fatty acid (DOA)” value ([6]; highest reported value, ref [52]) was 4.6 × 10^−6 cm^2s^−1. The Solubility ([7]; 66 mM phosphate buffer, pH 7.4 at 37°C, ref [53], listed as Oleate) was 1.00×10^−6 M and 2.83×10^−5 g/100g, the Solubility ([7]; 0.2 M HEPES, pH 7.4 at 37°C, ref [46], listed as Oleate) was 6.00×10^−6 M and 1.70×10^−4 g/100g and the Solubility ([7]; 95% of ethanol at 20°C, ref [22]) was “∞”. For the same molecule, the Solubility ([7]; Acetone at 20°C, ref [22]) was “∞” and the Solubility ([7]; Benzene at 20°C, ref [22]) was “∞”.

In the case of `CCCCCCCCCCCCOS(=O)(=O)[O-].[Na+]` [SDS, sodium dodecyl sulfate], the “loss of Soret band signal intensity” value (Mb [8]) is given as 25%.

B1: Mb: myoglobin; solutions prepared from lyophilized horse heart protein (protein, UniProt P68082 2-154, looked up)
Myoglobin: GLSDGEWQQVLNVWGKVEADIAGHGQEVLIRLFTGHPETLEKFDKFKHLKTEAEMKASEDLKKHGTVVLTALGGILKKKGHHEAELKPLAQSHATKHKIPIKYLEFISDAIIHVLHSKHPGDFGADAQGAMTKALELFRNDIAAKYKELGFQG
In the case of B1, the “Diffusion Constant, Myoglobin (DMb)” value ([6]; ref [34]) is listed as 7.85 × 10^−7 cm^2s^−1.
